# Tested on: Liver
# Test: Metabolic stability in mouse liver microsomes
# Format: ADME, Microsome
# Conditions: not given
row,Structure (SMILES),Stability [%]
1,CC(C)(C)N1CCN(c2ccc(N3CCN(C(=O)N[C@H]4C5CC6CC4C[C@](O)(C6)C5)c4ccccc43)nc2)CC1,6
2,CS(=O)(=O)N1CCN(c2cnc(N3CCN(C(=O)N[C@H]4C5CC6CC4C[C@](O)(C6)C5)c4ccccc43)nc2)CC1,18
3,NC(=O)[C@]12CC3CC(C1)[C@@H](NC(=O)N1CCN(c4ccc(N5CCN(S(=O)(=O)C6CC6)CC5)cn4)c4ccccc41)C(C3)C2,18

# More lines, now with the values ahead:
row,Stability [%],Structure (SMILES)
1,96,COc1ccc(-c2cnc(N3CCN(C(=O)N[C@H]4C5CC6CC4C[C@](OC(N)=O)(C6)C5)c4ccccc43)nc2)cc1
2,18,CS(=O)(=O)N1CCN(c2ccc(N3CCN(C(=O)N[C@H]4C5CC6CC4C[C@](O)(C6)C5)c4ccccc43)nc2)CC1
3,27,COc1ccc(-c2cnc(N3CCN(C(=O)N[C@H]4C5CC6CC4C[C@](C(N)=O)(C6)C5)c4ccccc43)nc2)cc1

# Tested on: Liver microsomes
# Test: Metabolic stability in rat liver microsomes
# Format: ADME, Microsome
# Conditions: not given
row,Structure (SMILES),Stability [%]
1,CC(C)(C)N1CCN(c2ccc(N3CCN(C(=O)N[C@H]4C5CC6CC4C[C@](O)(C6)C5)c4ccccc43)nc2)CC1,20
2,CS(=O)(=O)N1CCN(c2cnc(N3CCN(C(=O)N[C@H]4C5CC6CC4C[C@](O)(C6)C5)c4ccccc43)nc2)CC1,24
3,NC(=O)[C@]12CC3CC(C1)[C@@H](NC(=O)N1CCN(c4ccc(N5CCN(S(=O)(=O)C6CC6)CC5)cn4)c4ccccc41)C(C3)C2,31

# Next, values leading:
row,Stability [%],Structure (SMILES)
1,70,COc1ccc(-c2cnc(N3CCN(C(=O)N[C@H]4C5CC6CC4C[C@](OC(N)=O)(C6)C5)c4ccccc43)nc2)cc1
2,12,CS(=O)(=O)N1CCN(c2ccc(N3CCN(C(=O)N[C@H]4C5CC6CC4C[C@](O)(C6)C5)c4ccccc43)nc2)CC1
3,32,COc1ccc(-c2cnc(N3CCN(C(=O)N[C@H]4C5CC6CC4C[C@](C(N)=O)(C6)C5)c4ccccc43)nc2)cc1

# Target: Cytochrome P450 3A4 (Homo sapiens, UniProt P08684)
# Sequence (P08684 whole entry): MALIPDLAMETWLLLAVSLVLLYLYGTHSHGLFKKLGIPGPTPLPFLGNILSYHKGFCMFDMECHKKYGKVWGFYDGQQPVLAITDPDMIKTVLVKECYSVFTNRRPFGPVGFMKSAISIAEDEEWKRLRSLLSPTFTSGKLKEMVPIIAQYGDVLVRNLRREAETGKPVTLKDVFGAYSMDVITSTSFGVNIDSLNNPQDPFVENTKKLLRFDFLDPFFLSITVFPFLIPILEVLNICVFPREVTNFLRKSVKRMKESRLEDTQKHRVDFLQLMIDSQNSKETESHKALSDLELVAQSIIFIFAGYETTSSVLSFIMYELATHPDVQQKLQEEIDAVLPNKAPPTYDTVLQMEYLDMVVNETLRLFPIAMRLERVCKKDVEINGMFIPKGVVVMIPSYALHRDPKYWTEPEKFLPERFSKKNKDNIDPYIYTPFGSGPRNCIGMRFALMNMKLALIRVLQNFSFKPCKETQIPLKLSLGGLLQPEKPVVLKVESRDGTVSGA
# Test: Inhibition of CYP3A4 (unknown origin)
# Format: ADME
# Conditions: not given
row,Structure (SMILES),IC50 [nM]
1,CS(=O)(=O)N1CCN(c2cnc(N3CCN(C(=O)N[C@H]4C5CC6CC4C[C@](O)(C6)C5)c4ccccc43)nc2)CC1,> 10000
2,NC(=O)[C@]12CC3CC(C1)[C@@H](NC(=O)N1CCN(c4ccc(N5CCN(S(=O)(=O)C6CC6)CC5)cn4)c4ccccc41)C(C3)C2,> 30000

# Continued, values first:
row,IC50 [nM],Structure (SMILES)
1,> 10000,COc1ccc(-c2cnc(N3CCN(C(=O)N[C@H]4C5CC6CC4C[C@](OC(N)=O)(C6)C5)c4ccccc43)nc2)cc1
2,> 30000,CS(=O)(=O)N1CCN(c2ccc(N3CCN(C(=O)N[C@H]4C5CC6CC4C[C@](O)(C6)C5)c4ccccc43)nc2)CC1
3,> 10000,COc1ccc(-c2cnc(N3CCN(C(=O)N[C@H]4C5CC6CC4C[C@](C(N)=O)(C6)C5)c4ccccc43)nc2)cc1

# Tested on: Mus musculus
# Test: Ex vivo inhibition of 11beta-HSD1 in C57Bl/6J mouse liver at 30 mg/kg, po after 16 hrs
# Format: functional
# Conditions: not given
# Summary of the method: (§1)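 Mice given a single oral dose as a suspension in Tween 80/0.6% methylcellulose (0.5/99.5, v/v) at 10 mL/kg. At 2 h or 16 h post-dose, animals were killed by cervical dislocation and 50 mg liver and 200 mg subcutaneous fat were taken for 11β-HSD1 activity. Reactions were stopped with HCl 1 N/methanol (1/1). 3H-cortisone and 3H-cortisol were quantified by HPLC with flow scintillation detection.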
row,Structure (SMILES),inhibition in vivo at 30 mg/kg [%]
1,CC(C)(C)N1CCN(c2ccc(N3CCN(C(=O)N[C@H]4C5CC6CC4C[C@](O)(C6)C5)c4ccccc43)nc2)CC1,55
2,CS(=O)(=O)N1CCN(c2ccc(N3CCN(C(=O)N[C@H]4C5CC6CC4C[C@](O)(C6)C5)c4ccccc43)nc2)CC1,47
3,CS(=O)(=O)N1CCN(c2cnc(N3CCN(C(=O)N[C@H]4C5CC6CC4C[C@](O)(C6)C5)c4ccccc43)nc2)CC1,30
4,NC(=O)[C@]12CC3CC(C1)[C@@H](NC(=O)N1CCN(c4ccc(N5CCN(S(=O)(=O)C6CC6)CC5)cn4)c4ccccc41)C(C3)C2,75

# Tested on: Mus musculus
# Test: Ex vivo inhibition of 11beta-HSD1 in C57Bl/6J mouse subcutaneous fat at 3 mg/kg, po after 16 hrs
# Format: functional
# Conditions: not given
# Summary of the method: as §1
row,Structure (SMILES),inhibition in vivo at 3 mg/kg [%]
1,NC(=O)[C@]12CC3CC(C1)[C@@H](NC(=O)N1CCN(c4ccc(N5CCN(S(=O)(=O)C6CC6)CC5)cn4)c4ccccc41)C(C3)C2,> 50

# Tested on: not listed separately
# Test: Permeability across human Caco2 cells
# Format: ADME, cell-based
# Conditions: Caco-2, read-out: permeability
# Summary of the method: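 Permeability was measured with the compound alone and in the presence of the P-gp inhibitor elacridar, and expressed in 10^-7 cm/s.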
row,Structure (SMILES),Papp [×10⁻⁶ cm/s]
1,CC(C)(C)N1CCN(c2ccc(N3CCN(C(=O)N[C@H]4C5CC6CC4C[C@](O)(C6)C5)c4ccccc43)nc2)CC1,3.4
2,CS(=O)(=O)N1CCN(c2cnc(N3CCN(C(=O)N[C@H]4C5CC6CC4C[C@](O)(C6)C5)c4ccccc43)nc2)CC1,0.7
3,NC(=O)[C@]12CC3CC(C1)[C@@H](NC(=O)N1CCN(c4ccc(N5CCN(S(=O)(=O)C6CC6)CC5)cn4)c4ccccc41)C(C3)C2,0.4

# More lines, now with the values ahead:
row,Papp [×10⁻⁶ cm/s],Structure (SMILES)
1,7.9,CS(=O)(=O)N1CCN(c2ccc(N3CCN(C(=O)N[C@H]4C5CC6CC4C[C@](O)(C6)C5)c4ccccc43)nc2)CC1
2,18.2,COc1ccc(-c2cnc(N3CCN(C(=O)N[C@H]4C5CC6CC4C[C@](C(N)=O)(C6)C5)c4ccccc43)nc2)cc1

# Target: 11-beta-hydroxysteroid dehydrogenase 1 (Rattus norvegicus, UniProt P16232)
# Sequence (P16232 whole entry): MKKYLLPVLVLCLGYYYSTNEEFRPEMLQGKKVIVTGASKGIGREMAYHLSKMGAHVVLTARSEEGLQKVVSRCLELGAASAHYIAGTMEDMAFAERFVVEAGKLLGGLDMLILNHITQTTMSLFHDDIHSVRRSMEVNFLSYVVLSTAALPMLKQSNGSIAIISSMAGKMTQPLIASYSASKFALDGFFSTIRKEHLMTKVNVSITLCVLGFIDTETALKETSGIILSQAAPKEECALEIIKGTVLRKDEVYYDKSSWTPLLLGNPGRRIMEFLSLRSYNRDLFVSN
# Test: Inhibition of rat 11beta-HSD1
# Conditions: not given
row,Structure (SMILES),IC50 [nM]
1,CC(C)(C)N1CCN(c2ccc(N3CCN(C(=O)N[C@H]4C5CC6CC4C[C@](O)(C6)C5)c4ccccc43)nc2)CC1,18
2,CS(=O)(=O)N1CCN(c2cnc(N3CCN(C(=O)N[C@H]4C5CC6CC4C[C@](O)(C6)C5)c4ccccc43)nc2)CC1,28
3,NC(=O)[C@]12CC3CC(C1)[C@@H](NC(=O)N1CCN(c4ccc(N5CCN(S(=O)(=O)C6CC6)CC5)cn4)c4ccccc41)C(C3)C2,9

# Further lines, results first:
row,IC50 [nM],Structure (SMILES)
1,100,COc1ccc(-c2cnc(N3CCN(C(=O)N[C@H]4C5CC6CC4C[C@](OC(N)=O)(C6)C5)c4ccccc43)nc2)cc1
2,16,CS(=O)(=O)N1CCN(c2ccc(N3CCN(C(=O)N[C@H]4C5CC6CC4C[C@](O)(C6)C5)c4ccccc43)nc2)CC1
3,70,COc1ccc(-c2cnc(N3CCN(C(=O)N[C@H]4C5CC6CC4C[C@](C(N)=O)(C6)C5)c4ccccc43)nc2)cc1

# Tested on: Liver microsomes
# Test: Metabolic stability in human liver microsomes
# Format: ADME, Microsome
# Conditions: not given
row,Structure (SMILES),Stability [%]
1,CC(C)(C)N1CCN(c2ccc(N3CCN(C(=O)N[C@H]4C5CC6CC4C[C@](O)(C6)C5)c4ccccc43)nc2)CC1,14
2,CS(=O)(=O)N1CCN(c2cnc(N3CCN(C(=O)N[C@H]4C5CC6CC4C[C@](O)(C6)C5)c4ccccc43)nc2)CC1,9
3,NC(=O)[C@]12CC3CC(C1)[C@@H](NC(=O)N1CCN(c4ccc(N5CCN(S(=O)(=O)C6CC6)CC5)cn4)c4ccccc41)C(C3)C2,1

# Next, values leading:
row,Stability [%],Structure (SMILES)
1,89,COc1ccc(-c2cnc(N3CCN(C(=O)N[C@H]4C5CC6CC4C[C@](OC(N)=O)(C6)C5)c4ccccc43)nc2)cc1
2,12,CS(=O)(=O)N1CCN(c2ccc(N3CCN(C(=O)N[C@H]4C5CC6CC4C[C@](O)(C6)C5)c4ccccc43)nc2)CC1
3,49,COc1ccc(-c2cnc(N3CCN(C(=O)N[C@H]4C5CC6CC4C[C@](C(N)=O)(C6)C5)c4ccccc43)nc2)cc1

# Tested on: Mus musculus
# Test: Ex vivo inhibition of 11beta-HSD1 in C57Bl/6J mouse subcutaneous fat at 30 mg/kg, po after 16 hrs
# Format: functional
# Conditions: not given
# Summary of the method: as §1
row,Structure (SMILES),inhibition in vivo at 30 mg/kg [%]
1,CC(C)(C)N1CCN(c2ccc(N3CCN(C(=O)N[C@H]4C5CC6CC4C[C@](O)(C6)C5)c4ccccc43)nc2)CC1,20
2,CS(=O)(=O)N1CCN(c2ccc(N3CCN(C(=O)N[C@H]4C5CC6CC4C[C@](O)(C6)C5)c4ccccc43)nc2)CC1,20
3,CS(=O)(=O)N1CCN(c2cnc(N3CCN(C(=O)N[C@H]4C5CC6CC4C[C@](O)(C6)C5)c4ccccc43)nc2)CC1,0
4,NC(=O)[C@]12CC3CC(C1)[C@@H](NC(=O)N1CCN(c4ccc(N5CCN(S(=O)(=O)C6CC6)CC5)cn4)c4ccccc41)C(C3)C2,50

# Target: 11-beta-hydroxysteroid dehydrogenase 1 (Mus musculus, UniProt P50172)
# Sequence (P50172 whole entry): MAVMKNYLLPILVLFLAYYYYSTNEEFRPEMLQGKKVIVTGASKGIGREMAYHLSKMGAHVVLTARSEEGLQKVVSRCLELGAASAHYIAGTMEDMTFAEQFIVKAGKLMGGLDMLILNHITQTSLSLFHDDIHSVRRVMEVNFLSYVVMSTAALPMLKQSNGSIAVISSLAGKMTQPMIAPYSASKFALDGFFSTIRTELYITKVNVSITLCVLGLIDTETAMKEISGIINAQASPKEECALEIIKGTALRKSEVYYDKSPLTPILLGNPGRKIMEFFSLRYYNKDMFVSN
# Test: Inhibition of mouse recombinant 11beta-HSD1 by scintillation proximity assay
# Conditions: not given
row,Structure (SMILES),IC50 [nM]
1,CC(C)(C)N1CCN(c2ccc(N3CCN(C(=O)N[C@H]4C5CC6CC4C[C@](O)(C6)C5)c4ccccc43)nc2)CC1,8
2,CS(=O)(=O)N1CCN(c2cnc(N3CCN(C(=O)N[C@H]4C5CC6CC4C[C@](O)(C6)C5)c4ccccc43)nc2)CC1,1
3,NC(=O)[C@]12CC3CC(C1)[C@@H](NC(=O)N1CCN(c4ccc(N5CCN(S(=O)(=O)C6CC6)CC5)cn4)c4ccccc41)C(C3)C2,8

# Results, then the compound that gave them:
row,IC50 [nM],Structure (SMILES)
1,5,COc1ccc(-c2cnc(N3CCN(C(=O)N[C@H]4C5CC6CC4C[C@](OC(N)=O)(C6)C5)c4ccccc43)nc2)cc1
2,2,CS(=O)(=O)N1CCN(c2ccc(N3CCN(C(=O)N[C@H]4C5CC6CC4C[C@](O)(C6)C5)c4ccccc43)nc2)CC1
3,36,COc1ccc(-c2cnc(N3CCN(C(=O)N[C@H]4C5CC6CC4C[C@](C(N)=O)(C6)C5)c4ccccc43)nc2)cc1

# Tested on: Mus musculus
# Test: Ex vivo inhibition of 11beta-HSD1 in C57Bl/6J mouse liver at 3 mg/kg, po after 16 hrs
# Format: functional
# Conditions: not given
# Summary of the method: as §1
row,Structure (SMILES),inhibition in vivo at 3 mg/kg [%]
1,NC(=O)[C@]12CC3CC(C1)[C@@H](NC(=O)N1CCN(c4ccc(N5CCN(S(=O)(=O)C6CC6)CC5)cn4)c4ccccc41)C(C3)C2,> 50

# Reference: ChEMBL document CHEMBL2380292, “Discovery of SAR184841, a potent and long-lasting inhibitor of 11β-hydroxysteroid dehydrogenase type 1, active in a physiopathological animal model of T2D” (Bioorg Med Chem Lett, 2013)
